This is an account of results in ChEMBL document CHEMBL1671686, “Carbapenem-resistant KPC-2-producing Escherichia coli in a Tel Aviv Medical Center, 2005 to 2008” (2010).

Converted amounts (≈) assume the structure as drawn. Bounds are passed on as bounds.

Common to all, as to type: functional
The subject of test [1] is Escherichia coli. As to the kind of experiment: Antimicrobial activity against Escherichia coli isolate 543 expressing beta-lactamase KPC2, CTX-M-15, TEM and PFGE cluster 4 isolated from synovial fluid of patient by Etest.
In test [2] the test system is Escherichia coli. As to the kind of experiment: Antimicrobial activity against Escherichia coli isolate 157 expressing beta-lactamase KPC2, CTX-M-15, TEM and PFGE cluster 3 isolated from urine of patient by Etest.
Test [3] has as its system Escherichia coli. As to the kind of experiment: Antimicrobial activity against Escherichia coli isolate 157T expressing beta-lactamase KPC2 and PFGE cluster 3 isolated from urine of patient by Etest. The essentials:
(§1)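 Transformant strains. Plasmids purified from the clinical isolates were electroporated into E. coli DH10B. Transformants were selected on LB agar with 100 μg/ml ampicillin, and colonies were PCR-screened for blaKPC before susceptibility testing.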

The test system of test [4] is Escherichia coli. As to the kind of experiment: Antimicrobial activity against Escherichia coli isolate 1679T expressing beta-lactamase KPC2, TEM and PFGE cluster 6 isolated from peritoneal fluid of patient by Etest. A digest of the protocol:
as §1

Test [5] relates to Escherichia coli. As to the kind of experiment: Antimicrobial activity against Escherichia coli isolate 386T expressing beta-lactamase KPC2, OXA-9 and PFGE cluster 1 isolated from wound of patient by Etest. The essentials:
as §1

Test [6] concerns Escherichia coli. As to the kind of experiment: Antimicrobial activity against Escherichia coli isolate 339T expressing beta-lactamase KPC2 and PFGE cluster 5 isolated from peritoneal fluid of patient by Etest. The essentials:
as §1

Test [7] concerns Escherichia coli. As to the kind of experiment: Antimicrobial activity against Escherichia coli isolate 360T expressing beta-lactamase KPC2, OXA-9 and PFGE cluster 1 isolated from urine of patient by Etest. A digest of the protocol:
as §1

Test [8] concerns Escherichia coli. As to the kind of experiment: Antimicrobial activity against Escherichia coli isolate 543T expressing beta-lactamase KPC2 and PFGE cluster 4 isolated from synovial fluid of patient by Etest. A digest of the protocol: as §1
Test [9] concerns Escherichia coli. As to the kind of experiment: Antimicrobial activity against Escherichia coli isolate 386 expressing beta-lactamase KPC2, CTX-M-15, OXA-9, TEM and PFGE cluster 1 isolated from wound of patient by Etest.
Test [10] relates to Escherichia coli. As to the kind of experiment: Antimicrobial activity against Escherichia coli isolate 360 expressing beta-lactamase KPC2, CTX-M-15, OXA-9, TEM and PFGE cluster 1 isolated from urine of patient by Etest.
For test [11], the system named is Escherichia coli. As to the kind of experiment: Antimicrobial activity against Escherichia coli isolate 329T expressing beta-lactamase KPC2 and PFGE cluster 2 isolated from blood of patient by Etest. A digest of the protocol: as §1
Test [12] deals with Escherichia coli. As to the kind of experiment: Antimicrobial activity against Escherichia coli isolate 329 expressing beta-lactamase KPC2, CTX-M-2, TEM and PFGE cluster 2 isolated from blood of patient by Etest.
Test [13] concerns Escherichia coli. As to the kind of experiment: Antimicrobial activity against Escherichia coli isolate 1679 expressing beta-lactamase KPC2, SHV-12, TEM and PFGE cluster 6 isolated from peritoneal fluid of patient by Etest.
Test [14] concerns Escherichia coli. As to the kind of experiment: Antimicrobial activity against Escherichia coli isolate 547T expressing beta-lactamase KPC2 and PFGE cluster 4 isolated from blood of patient by Etest. The essentials:
as §1

Test [15] concerns Escherichia coli. As to the kind of experiment: Antimicrobial activity against Escherichia coli DH10B by Etest. The note with it: K-12 DH10B.
The subject of test [16] is Escherichia coli. As to the kind of experiment: Antimicrobial activity against Escherichia coli isolate 544 expressing beta-lactamase KPC2, TEM and PFGE cluster 4 isolated from abscess of patient by Etest.
For test [17], the system named is Escherichia coli. As to the kind of experiment: Antimicrobial activity against Escherichia coli isolate 540 expressing beta-lactamase KPC2, TEM and PFGE cluster 4 isolated from synovial fluid of patient by Etest.
For test [18], the system named is Escherichia coli. As to the kind of experiment: Antimicrobial activity against Escherichia coli isolate 547 expressing beta-lactamase KPC2, TEM and PFGE cluster 4 isolated from blood of patient by Etest.
The subject of test [19] is Escherichia coli. As to the kind of experiment: Antimicrobial activity against Escherichia coli isolate 339 expressing beta-lactamase KPC2, TEM and PFGE cluster 5 isolated from peritoneal fluid of patient by Etest.
Test [20] concerns Escherichia coli. As to the kind of experiment: Antimicrobial activity against Escherichia coli isolate 543T expressing beta-lactamase KPC2 and PFGE cluster 4 isolated from synovial fluid of patient by vitek-2 method.
Test [21] deals with Escherichia coli. As to the kind of experiment: Antimicrobial activity against Escherichia coli isolate 386T expressing beta-lactamase KPC2, OXA-9 and PFGE cluster 1 isolated from wound of patient by vitek-2 method.
Test [22] relates to Escherichia coli. As to the kind of experiment: Antimicrobial activity against Escherichia coli isolate 386 expressing beta-lactamase KPC2, CTX-M-15, OXA-9, TEM and PFGE cluster 1 isolated from wound of patient by vitek-2 method.
The test system of test [23] is Escherichia coli. As to the kind of experiment: Antimicrobial activity against Escherichia coli isolate 339T expressing beta-lactamase KPC2 and PFGE cluster 5 isolated from peritoneal fluid of patient by vitek-2 method.
For test [24], the system named is Escherichia coli. As to the kind of experiment: Antimicrobial activity against Escherichia coli isolate 339 expressing beta-lactamase KPC2, TEM and PFGE cluster 5 isolated from peritoneal fluid of patient by vitek-2 method.
Test [25] deals with Escherichia coli. As to the kind of experiment: Antimicrobial activity against Escherichia coli isolate 547 expressing beta-lactamase KPC2, TEM and PFGE cluster 4 isolated from blood of patient by vitek-2 method.
In test [26] the test system is Escherichia coli. As to the kind of experiment: Antimicrobial activity against Escherichia coli isolate 360T expressing beta-lactamase KPC2, OXA-9 and PFGE cluster 1 isolated from urine of patient by vitek-2 method.
For test [27], the system named is Escherichia coli. As to the kind of experiment: Antimicrobial activity against Escherichia coli isolate 329 expressing beta-lactamase KPC2, CTX-M-2, TEM and PFGE cluster 2 isolated from blood of patient by vitek-2 method.
The subject of test [28] is Escherichia coli. As to the kind of experiment: Antimicrobial activity against Escherichia coli isolate 360 expressing beta-lactamase KPC2, CTX-M-15, OXA-9, TEM and PFGE cluster 1 isolated from urine of patient by vitek-2 method.
The subject of test [29] is Escherichia coli. As to the kind of experiment: Antimicrobial activity against Escherichia coli DH10B by vitek-2 method. As to conditions: K-12 DH10B. A digest of the protocol:
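Plasmid-free recipient E. coli DH10B, used as the host for electroporation transformants, was tested for susceptibility on the automated Vitek-2 system.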

Test [30] deals with Escherichia coli. As to the kind of experiment: Antimicrobial activity against Escherichia coli isolate 157 expressing beta-lactamase KPC2, CTX-M-15, TEM and PFGE cluster 3 isolated from urine of patient by vitek-2 method.
In test [31] the test system is Escherichia coli. As to the kind of experiment: Antimicrobial activity against Escherichia coli isolate 1679T expressing beta-lactamase KPC2, TEM and PFGE cluster 6 isolated from peritoneal fluid of patient by vitek-2 method.
Test [32] has as its system Escherichia coli. As to the kind of experiment: Antimicrobial activity against Escherichia coli isolate 544 expressing beta-lactamase KPC2, TEM and PFGE cluster 4 isolated from abscess of patient by vitek-2 method.
Test [33] concerns Escherichia coli. As to the kind of experiment: Antimicrobial activity against Escherichia coli isolate 547T expressing beta-lactamase KPC2 and PFGE cluster 4 isolated from blood of patient by vitek-2 method.
Test [34] deals with Escherichia coli. As to the kind of experiment: Antimicrobial activity against Escherichia coli isolate 543 expressing beta-lactamase KPC2, CTX-M-15, TEM and PFGE cluster 4 isolated from synovial fluid of patient by vitek-2 method.
Test [35] concerns Escherichia coli. As to the kind of experiment: Antimicrobial activity against Escherichia coli isolate 329T expressing beta-lactamase KPC2 and PFGE cluster 2 isolated from blood of patient by vitek-2 method.
The subject of test [36] is Escherichia coli. As to the kind of experiment: Antimicrobial activity against Escherichia coli isolate 540 expressing beta-lactamase KPC2, TEM and PFGE cluster 4 isolated from synovial fluid of patient by vitek-2 method.
For test [37], the system named is Escherichia coli. As to the kind of experiment: Antimicrobial activity against Escherichia coli isolate 157T expressing beta-lactamase KPC2 and PFGE cluster 3 isolated from urine of patient by vitek-2 method.
Test [38] deals with Escherichia coli. As to the kind of experiment: Antimicrobial activity against Escherichia coli isolate 1679 expressing beta-lactamase KPC2, SHV-12, TEM and PFGE cluster 6 isolated from peritoneal fluid of patient by vitek-2 method.

On to `CN(C)c1cc(NC(=O)CNC(C)(C)C)c(O)c2c1C[C@H]1C[C@H]3[C@H](N(C)C)C(O)=C(C(N)=O)C(=O)[C@@]3(O)C(O)=C1C2=O` [TIGECYCLINE], for which the MIC against Escherichia coli [1] came out at 0.19 µg/mL (≈ 0.324 µM); against Escherichia coli [2] (isolate 157, Urine) it was 0.38 µg/mL (≈ 0.649 µM); with Escherichia coli [3] it was 0.19 µg/mL (≈ 0.324 µM); in the test with Escherichia coli [4], 0.38 µg/mL (≈ 0.649 µM); against Escherichia coli [5], 0.19 µg/mL (≈ 0.324 µM); with Escherichia coli [6], 0.19 µg/mL (≈ 0.324 µM). Moreover, the MIC in the test with Escherichia coli [7] was 0.125 µg/mL (≈ 0.213 µM); in the test with Escherichia coli [8], 0.125 µg/mL (≈ 0.213 µM); in the test on Escherichia coli [9] it was 0.75 µg/mL (≈ 1.28 µM); in the test on Escherichia coli [10] (isolate 360, Urine), 0.75 µg/mL (≈ 1.28 µM); in the test with Escherichia coli [11] it was 0.125 µg/mL (≈ 0.213 µM); with Escherichia coli [12] it was 0.19 µg/mL (≈ 0.324 µM). The MIC was 0.125 µg/mL (≈ 0.213 µM) against Escherichia coli [13]; 0.125 µg/mL (≈ 0.213 µM) against Escherichia coli [14]; 0.125 µg/mL (≈ 0.213 µM) in the test with Escherichia coli [15]; 0.38 µg/mL (≈ 0.649 µM) in the test with Escherichia coli [16]; 0.19 µg/mL (≈ 0.324 µM) in the test with Escherichia coli [17]; 0.125 µg/mL (≈ 0.213 µM) against Escherichia coli [18]. In the test on Escherichia coli [19], this molecule yielded an MIC of 0.19 µg/mL (≈ 0.324 µM).

In the case of COLISTIN, the MIC with Escherichia coli [1] is 0.125 µg/mL; against Escherichia coli [2] it was 0.125 µg/mL; with Escherichia coli [3] it was 0.047 µg/mL; in the test with Escherichia coli [4], 0.047 µg/mL; in the test on Escherichia coli [5], 0.047 µg/mL; with Escherichia coli [6] it was 0.047 µg/mL. Moreover, the MIC came out at 0.094 µg/mL in the test with Escherichia coli [7]; 0.047 µg/mL against Escherichia coli [8]; 0.125 µg/mL against Escherichia coli [9]; 0.19 µg/mL against Escherichia coli [10]; 0.047 µg/mL in the test with Escherichia coli [11]; 0.19 µg/mL in the test with Escherichia coli [12]. Further, the MIC in the test with Escherichia coli [13] was determined as 0.38 µg/mL; in the test on Escherichia coli [14] it was 0.047 µg/mL; against Escherichia coli [15], 0.047 µg/mL; against Escherichia coli [16] it was 0.19 µg/mL; in the test with Escherichia coli [17], 0.125 µg/mL; against Escherichia coli [18], 0.19 µg/mL. In the test on Escherichia coli [19], this molecule registered an MIC of 0.125 µg/mL.

With GENTAMICIN, the MIC is below 1 µg/mL against Escherichia coli [20]; 4 µg/mL against Escherichia coli [21]; 4 µg/mL with Escherichia coli [22]; below 1 µg/mL against Escherichia coli [23]; above 16 µg/mL in the test with Escherichia coli [24]; above 16 µg/mL against Escherichia coli [25]. The MIC against Escherichia coli [26] was 2 µg/mL; in the test on Escherichia coli [27], above 16 µg/mL; against Escherichia coli [28], 2 µg/mL; in the test on Escherichia coli [29] it was below 1 µg/mL; against Escherichia coli [30] it was below 1 µg/mL; in the test with Escherichia coli [31], below 1 µg/mL. Besides, the MIC against Escherichia coli [32] was above 16 µg/mL; in the test with Escherichia coli [33] it was below 1 µg/mL; against Escherichia coli [34], above 16 µg/mL; in the test with Escherichia coli [35], below 1 µg/mL; against Escherichia coli [36] it was above 16 µg/mL; against Escherichia coli [37], below 1 µg/mL. Further, the MIC against Escherichia coli [38] is above 16 µg/mL.

For orientation: MIC means the lowest concentration that inhibits growth of the organism. Low readings indicate inhibition by little substance, high ones a need for much substance.
